Bioassay records as filed in PubChem.
KDM4C inh: inhibitors of GASC-1 (KDM4C) histone demethylase, primary screen, biochemical, single concentration HTS | Lysine-specific demethylase 4C (Homo sapiens), Q9H3R0 | GST-KDM4C 2-372, H3K9me3 peptide, LANCE TR-FRET | inhibition, % at 12.5 µM | 0.15% of 96,000 active | AID 720574, 2013;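 active = mean replicate inhibition above about 25%, with at least 55% of replicates also reaching it, limit read from the data, passing the limit was not always enough; inconclusive = only one of those two conditions met; inactive = neither condition met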
Target sequence (Q9H3R0 2-372 limits assumed): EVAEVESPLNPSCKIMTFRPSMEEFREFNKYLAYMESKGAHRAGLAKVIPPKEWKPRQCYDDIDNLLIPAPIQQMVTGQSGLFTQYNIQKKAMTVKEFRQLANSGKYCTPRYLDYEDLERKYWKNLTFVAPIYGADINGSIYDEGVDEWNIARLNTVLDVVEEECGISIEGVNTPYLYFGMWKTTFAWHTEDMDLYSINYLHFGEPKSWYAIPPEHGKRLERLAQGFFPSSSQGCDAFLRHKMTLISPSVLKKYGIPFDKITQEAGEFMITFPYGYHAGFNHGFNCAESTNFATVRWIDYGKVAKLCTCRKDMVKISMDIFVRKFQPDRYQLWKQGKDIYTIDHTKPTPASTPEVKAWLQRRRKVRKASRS
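Material: GST-tagged GASC-1 (JMJD2C) catalytic fragment, aa 2-372 / Quantity: enzyme final amount 10 nM / Medium: HEPES buffer, pH 7.5, plus ascorbate / Doses: one test concentration per compound / Incubation: 30 min reaction, 60 min detection, RT / Measured by: LANCE TR-FRET / Read-out: inhibition from TR-FRET ratio decrease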
IDH1 R132H inh: inhibitors of IDH1 R132H reductase, primary screen, biochemical, plate reader, single point. Isocitrate dehydrogenase [NADP] cytoplasmic (Homo sapiens), O75874. diaphorase/resazurin fluorescence, 60 min. inhibition, % at 10 µM. 0.18% of 70,000 active; in the data active = inhibition above about 34%; inconclusive = no clear call, values can overlap the other calls; inactive = below about 11%;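 note: 0% = DMSO and 100% = no enzyme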
Target sequence (O75874 whole entry R132H): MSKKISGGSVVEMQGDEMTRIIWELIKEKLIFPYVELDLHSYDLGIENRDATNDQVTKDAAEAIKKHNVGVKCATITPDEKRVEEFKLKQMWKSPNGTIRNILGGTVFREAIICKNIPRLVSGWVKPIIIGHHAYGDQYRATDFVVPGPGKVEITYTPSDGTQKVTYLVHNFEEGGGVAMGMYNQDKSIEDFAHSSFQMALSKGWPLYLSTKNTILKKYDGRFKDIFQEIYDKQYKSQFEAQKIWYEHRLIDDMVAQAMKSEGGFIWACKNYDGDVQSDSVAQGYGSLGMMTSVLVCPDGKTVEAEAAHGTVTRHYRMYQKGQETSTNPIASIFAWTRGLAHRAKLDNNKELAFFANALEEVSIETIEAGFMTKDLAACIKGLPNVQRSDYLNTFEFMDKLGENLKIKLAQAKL
T cruzi growth-1: T. cruzi intracellular proliferation inhibitors, primary screen, cell-based, beta-gal Tulahuen parasites, NIH3T3 host, luminescence | T. cruzi beta-gal in NIH3T3, GalScreen luminescence, 90 h | inhibition, % at 8.34 µM | 5.9% of 77,000 active | AID 624255, 2012;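 active = mean inhibition above about 93%, with at least 55% of replicates each passing it, limit read from the data, passing the limit was not always enough; inconclusive = only one of those two conditions holds; inactive = neither condition holds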
T cruzi growth-2: T. cruzi intracellular proliferation inhibitors, confirmation, cell-based, NIH3T3 host, beta-gal parasite, luminescence, cherry-pick. T. cruzi beta-gal in NIH3T3, GalScreen luminescence, 90 h. 72% of 5,600 active. inhibition, % at 8.35 µM. shares compounds with T cruzi growth-1;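 active = mean replicate inhibition above about 95% and at least 55% of replicates individually reaching it, limit read from the data; inconclusive = only one of the two criteria is met; inactive = neither criterion is met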
T cruzi growth-3: inhibitors of intracellular T. cruzi replication, confirmation, NIH3T3 host cells, beta-gal parasites, cherry-pick, set 2 | shares compounds with T cruzi growth-1 | T. cruzi beta-gal in NIH3T3, GalScreen luminescence, 90 h | inhibition, % at 2.09 µM | 21% of 5,600 active | AID 651740, 2012;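 active = mean inhibition above about 95%, with at least 55% of replicates also reaching it, limit read from the data; inconclusive = meets just one of the two conditions; inactive = meets neither condition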;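 note: plate controls were neutral control median for no effect and positive control median for full effect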
NIH3T3 tox: cytotoxicity in mouse NIH/3T3 fibroblasts, confirmation, cytotoxicity control for T. cruzi proliferation inhibitor project, cell-based, cherry-pick, single point; shares compounds with T cruzi growth-1; cytotoxicity (signal decrease), % at 8.35 µM; 14% of 5,600 active; NIH/3T3 viability, CellTiter-Glo ATP luminescence, 90 h;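 active = mean signal decrease across replicates above about 35% based on untreated-well scatter, with enough replicates individually passing, limit read from the data; inconclusive = no rule stated though some were filed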;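 note: 0% = median of neutral control wells and 100% = median of positive control wells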
3T3 cytotox 2: NIH/3T3 fibroblast cytotoxicity, confirmation, cytotoxicity control, cell-based, cherry-pick, single point, set 2. shares compounds with T cruzi growth-1. NIH/3T3 viability, CellTiter-Glo ATP luminescence, 90 h. inhibition, % at 24.9 µM. 56% of 5,600 active. AID 651744, 2012;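 active = mean loss of cell viability signal at or above a set limit, and enough replicates individually reaching it; inconclusive = meets only the mean limit or only the replicate share; inactive = meets neither condition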;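 note: 0% = median of neutral control wells and 100% = median of positive control wells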
Numbers without * were called inactive; ? = inconclusive; nt = not tested or not shown; + = active, no number; ! = a repeat was not active. This is one part of a sample in which hits are shown more often than they occur.

SMILES | KDM4C inh | IDH1 R132H inh | T cruzi growth-1 | T cruzi growth-2 | T cruzi growth-3 | NIH3T3 tox | 3T3 cytotox 2
C[C@@H]1CN([C@@H](C)CO)S(=O)(=O)c2ccc(C#Cc3ccccn3)cc2O[C@H]1CN(C)Cc1ccc(F)cc1 | -25.7 | 0.1 | 128.3* | 96.8* | ? | 50.4* | 39.1*
CC(=O)NC[C@H]1[C@@H](c2ccc(-c3ccccc3)cc2)[C@H](CO)N1C(=O)C1CC1 | -3.3 | nt | 41.8 | nt | nt | nt | nt
Cc1ccc(S(=O)(=O)N(C)C[C@H]2OCCCC[C@H](C)Oc3ccc(NS(=O)(=O)c4ccc(Cl)cc4)cc3C(=O)N([C@H](C)CO)C[C@H]2C)cc1 | 1.6 | 0.0 | 108.4* | 96.9* | 109.0* | -22.8 | ?
C[C@H]1CCCCO[C@H](CN(C)Cc2ccc(Cl)c(Cl)c2)[C@@H](C)CN([C@@H](C)CO)C(=O)c2cc(NC(=O)Nc3ccccc3)ccc2O1 | -2.1 | nt | 68.9 | nt | nt | nt | nt
C[C@@H]1CCCCO[C@@H](CN(C)C(=O)C2CCCCC2)[C@@H](C)CN([C@@H](C)CO)C(=O)c2cc(NC(=O)Nc3ccc(F)cc3)ccc2O1 | 0.1 | nt | 75.9 | nt | nt | nt | nt
CCCC#Cc1ccc2c(c1)O[C@@H](CN(C)C(=O)NCCC)[C@@H](C)CN([C@@H](C)CO)S2(=O)=O | 0.2 | -0.4 | -50.9 | nt | nt | nt | nt
Cc1ccc(S(=O)(=O)Nc2ccc3c(c2)C(=O)N([C@@H](C)CO)C[C@@H](C)[C@H](CN(C)S(=O)(=O)c2ccc(F)cc2)OCCCC[C@H](C)O3)cc1 | 0.2 | -1.0 | 121.3* | 109.9* | 41.2 | 2.3 | 1.8
N#Cc1cccc(-c2ccc([C@@H]3[C@H]4CN(C(=O)Nc5ccccc5)CCCCN4[C@H]3CO)cc2)c1 | 0.2 | nt | 101.5* | 105.2* | 27.7 | 17.4 | 42.1*
CCCC#Cc1ccc([C@@H]2[C@H]3CN(S(=O)(=O)Cc4ccccc4)CCCCN3[C@H]2CO)cc1 | -1.6 | nt | 80.6 | nt | nt | nt | nt
O=C(C[C@H]1CC[C@@H]2[C@H](COC[C@@H](O)CN2S(=O)(=O)c2cccc(Cl)c2)O1)Nc1ccc(-c2ccccc2)cc1 | -4.2 | nt | 103.4* | 88.9 | 107.9* | 51.9* | 104.6*
COC(=O)CNC(=O)c1cc2nc(-c3ccc(C)c(C)c3)cc(C(F)(F)F)n2n1 | nt | 2.4 | nt | nt | nt | nt | nt
C/C=C/c1ccc([C@@H]2[C@H](CO)N3CCCCN(S(=O)(=O)c4cccc(C)c4)C[C@@H]23)cc1 | -1.3 | nt | 75.9 | nt | nt | nt | nt
OC[C@H]1[C@@H](c2ccc(-c3cccnc3)cc2)[C@H]2CN(Cc3ccccn3)CCCCN21 | -0.1 | nt | 71.6 | nt | nt | nt | nt
COc1cccc(C#Cc2ccc([C@H]3[C@@H](CO)N(C(=O)C4CCCC4)[C@H]3C#N)cc2)c1 | -2.0 | nt | nt | nt | nt | nt | nt
C[C@H]1CCCCO[C@H](CN(C)Cc2ccc3c(c2)OCO3)[C@@H](C)CN([C@@H](C)CO)C(=O)c2cc(NS(=O)(=O)c3ccc(Cl)cc3)ccc2O1 | -0.4 | 0.1 | ? | 101.5* | 67.8 | 11.6 | 104.3*
COc1cccc(-c2ccc3c(c2)O[C@H](CN(C)C(=O)C2CCCCC2)[C@H](C)CN([C@H](C)CO)S3(=O)=O)c1 | 0.0 | nt | 115.2* | 105.6* | 98.3* | 44.3* | 87.2*
O=C(COc1ccc2ccccc2c1)Nc1ccccc1-c1nc2ccccc2s1 | nt | 0.3 | nt | nt | nt | nt | nt
O=C(CSc1ncnc2sc(-c3ccccc3)cc12)Nc1ccccc1Cl | nt | 0.3 | nt | nt | nt | nt | nt
O=C(CC1(O)C(=O)Nc2ccc(I)cc21)c1ccccn1 (stereo not given) | nt | 3.8 | nt | nt | nt | nt | nt
C[C@H]1CCCCO[C@H](CN(C)Cc2ccc(Cl)c(Cl)c2)[C@@H](C)CN([C@@H](C)CO)C(=O)c2cc(NC(=O)Nc3ccc(F)cc3)ccc2O1 | -2.3 | nt | 101.6* | 95.4* | 111.5* | 2.2 | 7.3
COc1ccc(NC(=O)Nc2ccc3c(c2)C(=O)N([C@@H](C)CO)C[C@H](C)[C@H](CN(C)C)OCCCC[C@H](C)O3)cc1 | 0.2 | nt | 96.1* | 64.1 | -39.3 | -10.3 | 3.6
CCC(=O)N1CCCCN2[C@@H](CO)[C@H](c3ccc(C#Cc4ccccc4F)cc3)[C@@H]2C1 | -1.7 | nt | 123.8* | 108.6* | 90.7 | 45.2* | 103.5*
C[C@@H]1CN([C@@H](C)CO)S(=O)(=O)c2ccc(C3=CCCCC3)cc2O[C@H]1CN(C)Cc1cccnc1 | 0.1 | 23.4 | nt | nt | nt | nt | nt
C[C@@H]1CCCCO[C@H](CN(C)C(=O)Nc2ccc(F)cc2)[C@H](C)CN([C@@H](C)CO)C(=O)c2cc(NC(=O)c3ccccc3)ccc2O1 | 0.5 | nt | 86.1 | nt | nt | nt | nt
COc1ccc(CN2C(=O)C(O)(CC(=O)c3ccc(Cl)cc3)c3ccccc32)cc1OC (stereo not given) | nt | -0.2 | nt | nt | nt | nt | nt
SMILES | KDM4C inh | IDH1 R132H inh | T cruzi growth-1 | T cruzi growth-2 | T cruzi growth-3 | NIH3T3 tox | 3T3 cytotox 2
Cc1ccc(S(=O)(=O)Nc2ccc3c(c2)C(=O)N([C@@H](C)CO)C[C@H](C)[C@H](CN(C)C(=O)NC2CCCCC2)OCCCC[C@H](C)O3)cc1 | -3.2 | -1.8 | 77.5 | nt | nt | nt | nt
COc1ccc(CCNc2nc(C)nc3c2sc2nc4c(cc23)COC(C)(C)C4)cc1OC | nt | 0.3 | nt | nt | nt | nt | nt
O=C(Nc1ccccc1)N1CCCCN2[C@H](C1)[C@H](c1ccc(C#CC3CC3)cc1)[C@@H]2CO | 0.2 | nt | 54.4 | nt | nt | nt | nt
COc1ccccc1CNC(=O)C[C@H]1C[C@@H]2c3cc(NC(=O)CC4CC4)ccc3O[C@@H]2[C@H](CO)O1 | 0.4 | -0.6 | -19.6 | nt | nt | nt | nt
CCn1c(SCC(=O)c2cccc([N+](=O)[O-])c2)nnc1-c1ccco1 | nt | -0.2 | nt | nt | nt | nt | nt
C[C@@H]1CN([C@@H](C)CO)C(=O)Cc2cc(N(C)C)ccc2O[C@@H]1CN(C)Cc1ccc(Cl)c(Cl)c1 | nt | 0.0 | 66.9 | nt | nt | nt | nt
COc1ccc(NC(=O)Nc2nn(Cc3c(F)cccc3Cl)cc2Br)c(OC)c1 | nt | -0.1 | nt | nt | nt | nt | nt
COc1cccc(-c2ccc([C@H]3[C@@H](CO)N4CCCCN(C(=O)c5ccc6c(c5)OCO6)C[C@H]34)cc2)c1 | 1.2 | nt | 109.8* | 105.4* | 87.1 | 33.1 | 106.1*
C[C@@H]1CN([C@H](C)CO)C(=O)c2cc(NS(=O)(=O)c3ccccc3)ccc2O[C@@H]1CN(C)Cc1ccc(Oc2ccccc2)cc1 | -2.2 | 0.3 | 47.4 | nt | nt | nt | nt
COc1ccc(NC(=O)N2CCCCN3[C@@H](CO)[C@@H](c4ccc(-c5ccccc5F)cc4)[C@@H]3C2)cc1 | -1.1 | nt | 89.8 | nt | nt | nt | nt
COc1ccccc1OCC(=O)Nc1c[nH]c(=O)[nH]c1=O | nt | -0.7 | nt | nt | nt | nt | nt
C[C@H](CO)N1C[C@H](C)[C@@H](CN(C)S(=O)(=O)c2ccccc2F)Oc2cc(-c3ccncc3)ccc2S1(=O)=O | 0.2 | 1.4 | nt | nt | nt | nt | nt
C[C@@H]1CCCCO[C@H](CN(C)C(=O)NC2CCCCC2)[C@@H](C)CN([C@H](C)CO)C(=O)c2cc(NS(=O)(=O)c3ccccc3)ccc2O1 | -0.2 | nt | 34.6 | nt | nt | nt | nt
C[C@H](CO)N1C[C@H](C)[C@@H](CN(C)C(=O)c2ccc3ccn(C)c3c2)OCc2cnnn2CCCC1=O | 2.2 | nt | 117.1*! | -20.0 | -11.6 | -6.3 | 2.5
CC(=O)c1ccc(NC(=O)Cn2cnc3c(sc4nc5c(cc43)COC(C)(C)C5)c2=O)cc1 | nt | 0.2 | nt | nt | nt | nt | nt
